ChEMBL document CHEMBL1139940, “2-Aryl-2-hydroxyethylamine substituted 4-oxo-4,7-dihydrothieno[2,3-b]pyridines as broad-spectrum inhibitors of human herpesvirus polymerases” (Bioorg Med Chem Lett, 2007)
pIC50: −log10 of the molar value. In brackets after ≈: the same amount, converted by molar mass.

How the values were obtained:
[1] = target: T1, DNA polymerase catalytic subunit (Human cytomegalovirus (strain AD169) (HHV-5) (Human herpesvirus 5), UniProt P08546); assay: Inhibition of HCMV DNA polymerase by scintillation proximity assay; design: species or system Human betaherpesvirus 5
T1 sequence (P08546 whole entry): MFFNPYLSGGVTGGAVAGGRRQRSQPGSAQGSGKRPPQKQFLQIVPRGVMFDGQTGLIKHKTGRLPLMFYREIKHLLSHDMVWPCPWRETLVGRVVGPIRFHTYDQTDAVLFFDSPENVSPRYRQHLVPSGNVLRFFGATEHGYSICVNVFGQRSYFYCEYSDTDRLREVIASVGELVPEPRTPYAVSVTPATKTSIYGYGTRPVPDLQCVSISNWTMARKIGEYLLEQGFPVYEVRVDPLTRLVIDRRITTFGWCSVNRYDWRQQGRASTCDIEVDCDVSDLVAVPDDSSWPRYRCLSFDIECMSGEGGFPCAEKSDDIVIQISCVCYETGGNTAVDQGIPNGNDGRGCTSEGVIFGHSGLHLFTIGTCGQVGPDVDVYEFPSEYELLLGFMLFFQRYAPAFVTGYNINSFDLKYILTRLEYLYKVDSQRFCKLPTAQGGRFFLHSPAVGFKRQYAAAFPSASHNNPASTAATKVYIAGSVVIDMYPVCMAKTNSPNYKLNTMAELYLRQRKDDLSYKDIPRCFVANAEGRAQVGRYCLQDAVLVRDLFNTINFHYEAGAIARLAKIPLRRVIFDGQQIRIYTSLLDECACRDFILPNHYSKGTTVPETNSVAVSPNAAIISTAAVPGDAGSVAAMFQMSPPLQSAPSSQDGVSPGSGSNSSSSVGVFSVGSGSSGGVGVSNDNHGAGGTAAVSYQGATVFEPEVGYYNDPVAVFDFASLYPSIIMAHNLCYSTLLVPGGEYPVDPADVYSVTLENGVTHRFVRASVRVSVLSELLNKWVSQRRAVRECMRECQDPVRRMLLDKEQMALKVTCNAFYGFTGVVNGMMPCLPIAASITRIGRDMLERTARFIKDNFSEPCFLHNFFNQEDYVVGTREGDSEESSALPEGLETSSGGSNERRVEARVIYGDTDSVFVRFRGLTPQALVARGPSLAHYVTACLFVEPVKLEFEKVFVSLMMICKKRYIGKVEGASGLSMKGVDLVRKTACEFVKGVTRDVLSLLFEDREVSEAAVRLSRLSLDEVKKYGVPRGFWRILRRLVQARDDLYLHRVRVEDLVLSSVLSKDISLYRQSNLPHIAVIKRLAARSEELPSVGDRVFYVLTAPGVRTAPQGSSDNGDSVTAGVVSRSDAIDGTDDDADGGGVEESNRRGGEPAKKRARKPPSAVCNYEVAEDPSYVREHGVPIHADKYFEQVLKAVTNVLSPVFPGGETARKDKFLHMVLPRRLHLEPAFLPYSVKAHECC
In short: (§1)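 Purified viral or human DNA polymerase; incorporation of 3H-labeled nucleotide into template-primer measured by scintillation proximity.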

Human betaherpesvirus 5 = assay: Antiviral activity against HCMV Davis in HFF cells by plaque reduction assay; type: functional, organism-based; settings: Human betaherpesvirus 5, Davis
In short: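 Plaque reduction in human foreskin fibroblasts infected with Davis strain; values are means of at least two experiments, SD given.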

[2] = Inhibition of HSV1 DNA polymerase by scintillation proximity assay; design: species or system Human alphaherpesvirus 1; in short: as §1
[3] = Inhibition of VZV DNA polymerase by scintillation proximity assay; design: species or system Human alphaherpesvirus 3; in short: as §1
[4] = Aqueous solubility of the compound; type: physicochemical
Human alphaherpesvirus 1 = assay: Antiviral activity against HSV1 KOS in Vero cells by plaque reduction assay; type: functional, organism-based; settings: Human alphaherpesvirus 1, KOS
Human alphaherpesvirus 3 = assay: Antiviral activity against VZV Webster in HFF cells by plaque reduction assay; type: functional, organism-based; settings: Human alphaherpesvirus 3, Webster
[5] = Cytotoxicity against HFF cells after 3 days; type: cell-based; settings: human
In short: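 Subconfluent replicating HFF monolayers exposed to compound for 3 days; viability scored by microscopic evaluation and quantitative neutral red dye uptake; CC50 from a single determination.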

[6] = Inhibition of human DNA polymerase alpha by scintillation proximity assay; in short: as §1
[7] = Inhibition of human DNA polymerase gamma by scintillation proximity assay; in short: as §1
[8] = Inhibition of human DNA polymerase delta by scintillation proximity assay; in short: as §1
Human gammaherpesvirus 4 = assay: Antiviral activity against EBV in GG68 cells after 72 hrs; type: functional, organism-based; settings: human gammaherpesvirus 4, GG68, 72 h
In short: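 GG68 cells induced into lytic replication with 40 ng/mL TPA plus 4 mM n-butyric acid; compound added at 0.5% final DMSO; 72 h at 37 °C, then cells lysed and DNA harvested.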

[9] = Oral bioavailability in rat at 15 mg/kg; type: ADME, organism-based; settings: in vivo
[10] = Oral bioavailability in dog at 15 mg/kg; type: ADME, organism-based, Canis lupus familiaris; settings: in vivo
[11] = Inhibition of EBV DNA polymerase by T7 quick-coupled transcription-translation system; design: species or system human gammaherpesvirus 4
In short: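 EBV polymerase plus BMRF-1 in 50 mM Tris pH 8, 70 mM NH4SO4, 10 mM MgCl2, dCTP/dTTP/dGTP, 0.5 µCi 32P-dATP, 100 µg/mL activated calf thymus DNA; compound added before enzyme, 1% final DMSO; 30 min at 37 °C; TCA precipitation onto glass filters, incorporated 32P counted by scintillation.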

| SMILES | pIC50 [1] | pIC50 (Human betaherpesvirus 5) | also measured |
| --- | --- | --- | --- |
| CN(Cc1cc2c(=O)c(C(=O)NCc3ccc(Cl)cc3)cn(C)c2s1)CC(O)c1ccccc1 (centres undefined) | 7.00 | 6.74 | – |
| CCN(Cc1cc2c(=O)c(C(=O)NCc3ccc(Cl)cc3)cn(C)c2s1)CC(O)c1ccccc1 (centres undefined) | 6.62 | 6.35 | – |
| CC(C)N(Cc1cc2c(=O)c(C(=O)NCc3ccc(Cl)cc3)cn(C)c2s1)CC(O)c1ccccc1 (centres undefined) | 5.69 | 5.80 | – |
| CN(Cc1cc2c(=O)c(C(=O)NCc3ccc(Cl)cc3)cn(C)c2s1)C[C@@H](O)c1ccccc1 | – | – | pIC50 [2]: 6.40; pIC50 [3]: 6.70 |
| CN(Cc1cc2c(=O)c(C(=O)NCc3ccc(Cl)cc3)cn(C)c2s1)C[C@H](O)c1ccccc1 | 5.59 | – | pIC50 [2]: 4.98; pIC50 [3]: 5.30 |
| CN(Cc1cc2c(=O)c(C(=O)NCc3ccc(F)cc3)cn(C)c2s1)CC(O)c1ccc(F)cc1 (centres undefined) | 6.66 | 6.70 | – |
| CN(Cc1cc2c(=O)c(C(=O)NCc3cccc(Cl)c3)cn(C)c2s1)CC(O)c1ccc(F)cc1 (centres undefined) | 6.69 | 6.60 | – |
| CN(Cc1cc2c(=O)c(C(=O)NCc3cccc(Cl)c3)cn(C)c2s1)CC(O)c1ccccn1 (centres undefined) | 7.07 | 7.05 | solubility [4]: 9 µM (≈ 4.47 µg/mL) |
| CN(Cc1cc2c(=O)c(C(=O)NCc3cccc(Cl)c3)cn(C)c2s1)CC(O)c1cccnc1 (centres undefined) | 6.80 | 7.22 | – |
| CN(Cc1cc2c(=O)c(C(=O)NCc3ccc(Cl)cc3)cn(C)c2s1)CC(O)c1ccncc1 (centres undefined) | 6.70 | 7.07 | – |
| CN(Cc1cc2c(=O)c(C(=O)NCc3ccc(Cl)cc3)cn(C)c2s1)CC(O)c1ccco1 (centres undefined) | 7.11 | 7.52 | solubility [4]: 0.4 µM (≈ 0.194 µg/mL) |
| CN(Cc1cc2c(=O)c(C(=O)NCc3ccc(Cl)cc3)cn(C)c2s1)CC(O)c1ccc2ccccc2n1 (centres undefined) | 7.19 | 7.40 | – |
| CN(Cc1cc2c(=O)c(C(=O)NCc3ccc(Cl)cc3)cn(C)c2s1)CC(O)c1cccs1 (centres undefined) | 6.76 | 6.60 | – |
| CN(Cc1cc2c(=O)c(C(=O)NCc3ccc(Cl)cc3)cn(C)c2s1)CC(O)c1cccc(C#N)c1 (centres undefined) | 7.18 | 7.00 | – |
| CN(Cc1cc2c(=O)c(C(=O)NCc3ccc(Cl)cc3)cn(C)c2s1)CC(O)c1ccc(C#N)cc1 (centres undefined) | 6.50 | 6.52 | – |
| COc1cccc(C(O)CN(C)Cc2cc3c(=O)c(C(=O)NCc4ccc(Cl)cc4)cn(C)c3s2)c1 (centres undefined) | 7.06 | 7.70 | – |
| CN(Cc1cc2c(=O)c(C(=O)NCc3ccc(Cl)cc3)cn(C)c2s1)CC(O)c1nccs1 (centres undefined) | 6.63 | 6.70 | – |

| SMILES | pIC50 [1] | pIC50 (Human betaherpesvirus 5) | also measured |
| --- | --- | --- | --- |
| CN(Cc1cc2c(=O)c(C(=O)NCc3ccc(Cl)cc3)cn(C)c2s1)CC(O)c1ncccn1 (centres undefined) | 7.00 | 7.00 | – |
| CN(Cc1cc2c(=O)c(C(=O)NCc3ccc(Cl)cc3)cn(C)c2s1)CC(O)c1cnccn1 (centres undefined) | 7.07 | 7.19 | solubility [4]: 72 µM (≈ 35.9 µg/mL) |
| CC(C)C(O)CN(C)Cc1cc2c(=O)c(C(=O)NCc3ccc(Cl)cc3)cn(C)c2s1 (centres undefined) | 4.76 | < 5.30 | – |
| C[C@H](O)CN(C)Cc1cc2c(=O)c(C(=O)NCc3ccc(Cl)cc3)cn(C)c2s1 | 7.46 | – | – |
| CN(Cc1cc2c(=O)c(C(=O)NCc3cccc(Cl)c3)cn(C)c2s1)C[C@@H](O)c1ccccn1 | 7.21 | 7.00 | pIC50 [2]: 7.12; pIC50 [3]: 7.68; pIC50 (Human alphaherpesvirus 1): 5.52; pIC50 (Human alphaherpesvirus 3): 8.70; CC50 at 72 h [5]: > 100000 nM; pIC50 [6]: < 4.40; pIC50 [7]: < 4.40; pIC50 [8]: < 4.40; pIC50 (Human gammaherpesvirus 4): 6.70; bioavailability [9]: 45%; bioavailability [10]: 76%; pIC50 [11]: 7.15 |
| Cn1cc(C(=O)NCc2ccc(Cl)cc2)c(=O)c2cc(CNCC(O)c3ccccc3)sc21 (centres undefined) | 5.08 | < 5.30 | – |
| CN(Cc1cc2c(=O)c(C(=O)NCc3ccc(Cl)cc3)cn(C)c2s1)C[C@@H](O)c1cnccn1 | 7.43 | 7.82 | pIC50 [2]: 7.12; pIC50 [3]: 7.72; pIC50 (Human alphaherpesvirus 1): 5.80; pIC50 (Human alphaherpesvirus 3): 8.15; CC50 at 72 h [5]: > 100000 nM; pIC50 [6]: < 4.40; pIC50 [7]: < 4.40; pIC50 [8]: < 4.40; bioavailability [9]: 21%; bioavailability [10]: 66% |
| Cn1cc(C(=O)NCc2ccc(Cl)cc2)c(=O)c2cc(CN(CCO)CC(O)c3ccccc3)sc21 (centres undefined) | 5.80 | 6.40 | – |
| Cn1cc(C(=O)NCc2ccc(Cl)cc2)c(=O)c2cc(CN(CC(O)c3ccccc3)C3CC3)sc21 (centres undefined) | 5.05 | < 5.30 | – |
| CN(Cc1cc2c(=O)c(C(=O)NCc3ccc(Cl)cc3)cn(C)c2s1)CC(O)c1ccoc1 (centres undefined) | 6.60 | 6.40 | – |
| CN(Cc1cc2c(=O)c(C(=O)NCc3ccc(Cl)cc3)cn(C)c2s1)CC(O)c1cc2ccccc2o1 (centres undefined) | 7.92 | 6.82 | – |
| CC(O)CN(C)Cc1cc2c(=O)c(C(=O)NCc3ccc(Cl)cc3)cn(C)c2s1 (centres undefined) | 5.45 | 5.82 | – |
| CN(Cc1cc2c(=O)c(C(=O)NCc3ccc(Cl)cc3)cn(C)c2s1)CC(O)c1ccc(O)cc1 (centres undefined) | 7.00 | 7.24 | – |
| Nc1nc2c(ncn2COCCO)c(=O)[nH]1 [ACYCLOVIR] | – | – | CC50 at 72 h [5]: > 100000 nM; pIC50 (Human gammaherpesvirus 4): 5.16 |
| O=C(O)P(=O)(O)O [FOSCARNET] | – | – | pIC50 [7]: > 6.55 |
| Nc1nc(O)c2ncn(COC(CO)CO)c2n1 [GANCICLOVIR] | – | – | CC50 at 72 h [5]: > 100000 nM |
